Laboratory results as given in ChEMBL document CHEMBL4725330, “The design, synthesis and evaluation of 2-aminobenzoxazole analogues as potent and orally efficacious ChemR23 inhibitors” (Bioorg Med Chem, 2020).

Target: T1, Chemerin-like receptor 1 (Homo sapiens, UniProt Q99788)
T1 sequence (Q99788 whole entry): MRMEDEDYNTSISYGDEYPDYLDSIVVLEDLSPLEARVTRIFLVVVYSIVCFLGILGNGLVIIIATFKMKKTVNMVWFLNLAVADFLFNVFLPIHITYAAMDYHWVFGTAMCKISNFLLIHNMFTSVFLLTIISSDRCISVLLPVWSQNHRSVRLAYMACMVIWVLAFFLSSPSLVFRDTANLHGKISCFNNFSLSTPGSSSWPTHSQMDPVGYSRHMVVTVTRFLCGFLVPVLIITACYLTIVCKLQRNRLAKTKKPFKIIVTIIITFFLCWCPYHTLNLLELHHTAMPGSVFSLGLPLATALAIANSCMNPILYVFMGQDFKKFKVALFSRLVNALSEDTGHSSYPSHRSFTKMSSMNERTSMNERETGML
Assay: Inhibition of chemR23 in human CAL1 cells assessed as inhibition of chemerin-induced intracellular calcium ion concentration preincubated for 45 mins followed by human chemerin addition by FDSS6000 analysis
Type: functional, cell-based
Conditions: not given

Row | SMILES | IC50 [nM]
1 | CCCCN(c1nc2c(COC)cccc2o1)[C@H](C)c1ccc(-c2ccccc2-c2nnn[nH]2)cc1 | 29
2 | CCCCN(c1nc2ccccc2o1)[C@H](C)c1ccc(-c2cc(F)ccc2-c2nnn[nH]2)cc1 | 75
3 | CCCCN(c1nc2ccccc2o1)[C@H](C)c1ccc(-c2c(C)cccc2-c2nnn[nH]2)cc1 | 210
4 | CCCCN(c1nc2c(NC(C)=O)cccc2o1)[C@H](C)c1ccc(-c2ccccc2-c2nnn[nH]2)cc1 | 22
5 | CCCCN(c1nc2ccccc2o1)[C@H](C)c1ccc(-c2ccc(Cl)cc2-c2nnn[nH]2)cc1 | > 3000
6 | CCCCN(c1nc2ccccc2o1)[C@H](C)c1ccc(-c2ccc(OC)cc2-c2nnn[nH]2)cc1 | 3000
7 | CCCCN(c1nc2c(NS(C)(=O)=O)cccc2o1)[C@H](C)c1ccc(-c2ccccc2-c2nnn[nH]2)cc1 | 14
8 | CCCCN(c1nc2ccccc2o1)[C@H](C)c1ccc(-c2ccc(C)cc2-c2nnn[nH]2)cc1 | 2100
9 | CCCCN(c1nc2c(-c3ccncc3)cccc2o1)[C@H](C)c1ccc(-c2ccccc2-c2nnn[nH]2)cc1 | 300
10 | CCCCN(c1nc2c(-c3cccnc3)cccc2o1)[C@H](C)c1ccc(-c2ccccc2-c2nnn[nH]2)cc1 | > 1000
11 | CCCCN(c1nc2ccccc2o1)[C@H](C)c1ccc(-c2cc(C(F)(F)F)ccc2-c2nnn[nH]2)cc1 | 1320

Tested on: not listed separately
Assay: Fraction unbound in cynomolgus monkey plasma at 1 mg/kg, po administered as cassette dose incubated for 16 to 24 hrs by equilibrium dialysis based LC-MS analysis
Type: ADME, organism-based, Macaca fascicularis
Conditions: in vivo, time 16-24 hrs
How it was run: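 Monkey plasma diluted with PBS and spiked with compound at 1 µM (final DMSO 0.05% v/v) was equilibrium-dialysed against PBS (membrane MWCO 12000–14000) for 16–24 h at 37 °C in a CO2 incubator. Both sides were deproteinized with acetonitrile containing IS and analysed by LC-MS/MS. Undiluted fu,p was calculated from the diluted value using the dilution factor.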

Row | SMILES | Fu
12 | CCCCN(c1nc2c(-c3ccccn3)cccc2o1)[C@H](C)c1ccc(-c2ccccc2-c2nnn[nH]2)cc1 | 0.129 fraction (unitless)
13 | CCCCN(c1nc2c(-c3nccn3C)cccc2o1)[C@H](C)c1ccc(-c2ccccc2-c2nnn[nH]2)cc1 | 0.299 fraction (unitless)
14 | CCCCN(c1nc2c(NC(C)=O)cccc2o1)[C@H](C)c1ccc(-c2ccccc2-c2nnn[nH]2)cc1 | 0.102 fraction (unitless)
15 | C[C@H](c1ccc(-c2cc(Cl)ccc2-c2nc(=O)o[nH]2)cc1)N(CC1CC1)c1nc2c(C(=O)O)cccc2o1 | 0.0108 fraction (unitless)
16 | CCCCN(c1nc2c(C(=O)NC)cccc2o1)[C@H](C)c1ccc(-c2ccccc2-c2nnn[nH]2)cc1 | 0.0975 fraction (unitless)
17 | CCCCN(c1nc2ccccc2o1)[C@H](C)c1ccc(-c2ccccc2-c2nnn[nH]2)cc1 | 0.0713 fraction (unitless)
18 | CCCCN(c1nc2c(NS(C)(=O)=O)cccc2o1)[C@H](C)c1ccc(-c2ccccc2-c2nnn[nH]2)cc1 | 0.0203 fraction (unitless)

Tested on: not listed separately
Assay: Half-life in cynomolgus monkey at 1 mg/kg, po administered as cassette dose by LC-MS/MS analysis
Type: ADME, organism-based, Macaca fascicularis
Conditions: in vivo
How it was run: (§1)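 Cassette oral dosing, 1.0 mg/kg as a suspension in 0.5% methylcellulose, to fed cynomolgus monkeys. Plasma was obtained from blood, deproteinized with ice-cold acetonitrile containing internal standard, and measured by LC/MS/MS against a calibration curve using analyte/IS peak-area ratios. Values are means of three determinations.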

Row | SMILES | half-life [h]
19 | CCCCN(c1nc2c(-c3ccccn3)cccc2o1)[C@H](C)c1ccc(-c2ccccc2-c2nnn[nH]2)cc1 | 5.9
20 | CCCCN(c1nc2c(-c3nccn3C)cccc2o1)[C@H](C)c1ccc(-c2ccccc2-c2nnn[nH]2)cc1 | 3.9
21 | CCCCN(c1nc2c(NC(C)=O)cccc2o1)[C@H](C)c1ccc(-c2ccccc2-c2nnn[nH]2)cc1 | 2.2
22 | C[C@H](c1ccc(-c2cc(Cl)ccc2-c2nc(=O)o[nH]2)cc1)N(CC1CC1)c1nc2c(C(=O)O)cccc2o1 | 0.8
23 | CCCCN(c1nc2c(C(=O)NC)cccc2o1)[C@H](C)c1ccc(-c2ccccc2-c2nnn[nH]2)cc1 | 1.3
24 | CCCCN(c1nc2ccccc2o1)[C@H](C)c1ccc(-c2ccccc2-c2nnn[nH]2)cc1 | 3.2
25 | CCCCN(c1nc2c(NS(C)(=O)=O)cccc2o1)[C@H](C)c1ccc(-c2ccccc2-c2nnn[nH]2)cc1 | 4.7

Tested on: not listed separately
Assay: AUC (0 to infinity) in cynomolgus monkey at 1 mg/kg, po administered as cassette dose by LC-MS/MS analysis
Type: ADME, organism-based, Macaca fascicularis
Parameters: time infinity, route oral, dose 1 mg/kg
Conditions: in vivo
How it was run: as §1

Row | SMILES | AUC(0-inf) [ng·h/mL]
26 | CCCCN(c1nc2c(-c3ccccn3)cccc2o1)[C@H](C)c1ccc(-c2ccccc2-c2nnn[nH]2)cc1 | 248
27 | CCCCN(c1nc2c(-c3nccn3C)cccc2o1)[C@H](C)c1ccc(-c2ccccc2-c2nnn[nH]2)cc1 | 152
28 | CCCCN(c1nc2c(NC(C)=O)cccc2o1)[C@H](C)c1ccc(-c2ccccc2-c2nnn[nH]2)cc1 | 41.6
29 | C[C@H](c1ccc(-c2cc(Cl)ccc2-c2nc(=O)o[nH]2)cc1)N(CC1CC1)c1nc2c(C(=O)O)cccc2o1 | 1300
30 | CCCCN(c1nc2c(C(=O)NC)cccc2o1)[C@H](C)c1ccc(-c2ccccc2-c2nnn[nH]2)cc1 | 25.7
31 | CCCCN(c1nc2ccccc2o1)[C@H](C)c1ccc(-c2ccccc2-c2nnn[nH]2)cc1 | 44.3
32 | CCCCN(c1nc2c(NS(C)(=O)=O)cccc2o1)[C@H](C)c1ccc(-c2ccccc2-c2nnn[nH]2)cc1 | 73.8

Tested on: not listed separately
Assay: Oral bioavailability in cynomolgus monkey at 1 mg/kg and 0.1 mg/kg, iv administered as cassette dose by LC-MS/MS analysis
Type: ADME, organism-based, Macaca fascicularis
Conditions: in vivo
How it was run: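 Plasma was deproteinized with ice-cold acetonitrile containing internal standard and quantified by LC/MS/MS against a calibration curve from analyte/IS peak-area ratios. Values are means of three determinations.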

Row | SMILES | bioavailability [%]
33 | CCCCN(c1nc2c(-c3nccn3C)cccc2o1)[C@H](C)c1ccc(-c2ccccc2-c2nnn[nH]2)cc1 | 7.5
34 | CCCCN(c1nc2ccccc2o1)[C@H](C)c1ccc(-c2ccccc2-c2nnn[nH]2)cc1 | 1.8

Tested on: not listed separately
Assay: Cmax in cynomolgus monkey at 1 mg/kg, po administered as cassette dose by LC-MS/MS analysis
Type: ADME, organism-based, Macaca fascicularis
Parameters: route oral, dose 1 mg/kg
Conditions: in vivo
How it was run: as §1

Row | SMILES | Cmax [ng/mL]
35 | CCCCN(c1nc2c(-c3ccccn3)cccc2o1)[C@H](C)c1ccc(-c2ccccc2-c2nnn[nH]2)cc1 | 64
36 | CCCCN(c1nc2c(-c3nccn3C)cccc2o1)[C@H](C)c1ccc(-c2ccccc2-c2nnn[nH]2)cc1 | 79.9
37 | CCCCN(c1nc2c(NC(C)=O)cccc2o1)[C@H](C)c1ccc(-c2ccccc2-c2nnn[nH]2)cc1 | 13.2
38 | C[C@H](c1ccc(-c2cc(Cl)ccc2-c2nc(=O)o[nH]2)cc1)N(CC1CC1)c1nc2c(C(=O)O)cccc2o1 | 518
39 | CCCCN(c1nc2c(C(=O)NC)cccc2o1)[C@H](C)c1ccc(-c2ccccc2-c2nnn[nH]2)cc1 | 9.74
40 | CCCCN(c1nc2ccccc2o1)[C@H](C)c1ccc(-c2ccccc2-c2nnn[nH]2)cc1 | 12.8
41 | CCCCN(c1nc2c(NS(C)(=O)=O)cccc2o1)[C@H](C)c1ccc(-c2ccccc2-c2nnn[nH]2)cc1 | 26.5
